The subject of data set [1] is HCT-116. Briefly: Cytotoxicity against human HCT116 cells after 2 hrs by clonogenic assay. In kind it is functional. In short, it runs like this: (§1)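 Clonogenic dose-response on HCT-116 cells with exposures of 2, 24 and 168 h; the value is the concentration giving 90% cell kill at each exposure time.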
Data set [2] in a line: Toxicity in SCID mouse assessed as maximum tolerated dose. It counts as organism-based. The note with it: in vivo.
In data set [3] the test system is HCT-116. Briefly: Cytotoxicity against human HCT116 cells. In kind it is functional, cell-based. In short, it runs like this:
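HCT-116 cells in liquid culture; IC50 from two determinations, reported as their median.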

Data set [4] relates to HCT-116. Briefly: Cytotoxicity against human HCT116 cells after 24 hrs by clonogenic assay. It counts as functional. In short, it runs like this:
as §1

The target of data set [5] is Methionine aminopeptidase 2 (Homo sapiens, UniProt P50579). Briefly: Inhibition of methionine aminopeptidase 2.
In data set [6] the target is Methionine aminopeptidase 1 (Homo sapiens, UniProt P53582). Briefly: Inhibition of methionine aminopeptidase 1.
Data set [7] has as its system PC-3. Briefly: Cytotoxicity against human PC3 cells. In kind it is functional, cell-based.
The test system of data set [8] is MCF7. Briefly: Growth inhibition of human MCF7 cells. In kind it is functional.
For data set [9], the system named is MDA-MB-435. Briefly: Cytotoxicity against human MDA-MB-435 cells. The note with it: for CC50: read-out: LC50 (the source's name). It counts as functional, cell-based.
Data set [10] deals with HCT-116. Briefly: Anticancer activity against human HCT116 xenografted in SCID mouse at 31 ug/mouse dosed as bolus dose after 23 days relative to control. In kind it is functional. The gist of the method: (§2)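 Bolus injection into SCID mice bearing HCT-116 tumours at 125, 62 or 31 μg/mouse; tumour growth read as %T/C against controls at 23 days.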
Data set [11] relates to Mus musculus. Briefly: Toxicity in human HCT116 xenografted SCID mouse at 125 ug/mouse dosed as bolus dose after 23 days. In kind it is organism-based. The note with it: in vivo, 552 h. In short, it runs like this: as §2
Data set [12] relates to HCT-116. Briefly: Cytotoxicity against human HCT116 cells assessed as cell kill at >=2 ng/mL after 24 hrs by clonogenic assay. In kind it is functional. In short, it runs like this:
as §1

For data set [13], the system named is HCT-116. Briefly: Cytotoxicity against human HCT116 cells assessed as cell kill at >=20 pg/mL after 168 hrs by clonogenic assay. In kind it is functional. In short, it runs like this:
as §1

For data set [14], the system named is HCT-116. Briefly: Anticancer activity against human HCT116 xenografted in SCID mouse at 62 ug/mouse dosed as bolus dose after 23 days relative to control. It counts as functional. The gist of the method:
as §2

Data set [15] concerns HCT-116. Briefly: Cytotoxicity against human HCT116 cells assessed as cell kill at >=3 ng/mL after 2 hrs by clonogenic assay. In kind it is functional. In short, it runs like this:
as §1

Data set [16] concerns KB. Briefly: Cytotoxicity against human KB cells. In kind it is functional, cell-based.
The subject of data set [17] is Mus musculus. Briefly: Toxicity in human HCT116 xenografted SCID mouse assessed as increase in body weight at 25 mg/kg/day, iv administered as bolus dose from 3 days after tumor implantation for 5 days measured after 30 days. In kind it is organism-based. Also on record: route intravenous. The note with it: in vivo, 720 h. The gist of the method: (§3)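 SCID mice implanted with HCT-116 tumour cells, dosed iv as a bolus daily for 5 days starting 3 days after inoculation and followed to day 30. Tumour response read as %T/C against untreated controls; body weights tracked over the 30 days and compared with untreated controls.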

The test system of data set [18] is HCT-116. Briefly: Cytotoxicity against human HCT116 xenografted in SCID mouse at 12.3 mg/kg/day, iv administered as bolus dose from 3 days after tumor implantation for 5 days measured on day 9 relative to control. It counts as functional. The gist of the method:
as §3

Data set [19] has as its system HCT-116. Briefly: Cytotoxicity against human HCT116 xenografted in SCID mouse at 25 mg/kg/day, iv administered as bolus dose from 3 days after tumor implantation for 5 days measured on day 11 relative to control. It counts as functional. In short, it runs like this: as §3
Data set [20] has as its system Mus musculus. Briefly: Toxicity in human HCT116 xenografted SCID mouse assessed as increase in body weight at 12.3 mg/kg/day, iv administered as bolus dose from 3 days after tumor implantation for 5 days measured after 30 days. It counts as organism-based. Details: route intravenous; call rule not given here. The note with it: in vivo, 720 h. In short, it runs like this: as §3

In brackets after ≈: the same amount, converted by molar mass.

Sequence of Methionine aminopeptidase 2 (P50579 whole entry): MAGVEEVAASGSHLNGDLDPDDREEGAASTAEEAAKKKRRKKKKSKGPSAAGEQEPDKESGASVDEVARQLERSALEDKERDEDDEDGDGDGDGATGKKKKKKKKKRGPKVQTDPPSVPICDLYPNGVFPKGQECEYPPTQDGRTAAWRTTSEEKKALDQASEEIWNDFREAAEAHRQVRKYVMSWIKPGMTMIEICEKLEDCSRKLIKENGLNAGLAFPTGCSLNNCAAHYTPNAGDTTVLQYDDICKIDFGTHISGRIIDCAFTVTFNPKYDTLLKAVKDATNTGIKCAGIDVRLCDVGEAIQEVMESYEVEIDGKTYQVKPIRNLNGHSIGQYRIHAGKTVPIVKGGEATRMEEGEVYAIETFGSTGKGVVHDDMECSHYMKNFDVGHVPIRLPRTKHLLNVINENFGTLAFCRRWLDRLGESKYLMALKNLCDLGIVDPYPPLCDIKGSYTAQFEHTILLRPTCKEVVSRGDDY

Regarding `C=CC/C=C\Cc1csc(C(C)(C)[C@H](O)C/C=C\C(=C)CCNC(=O)OC)n1` [MYCOTHIAZOLE], the Activity in [1] and in data set [4] was greater than 10 µg/mL each time. The MTD in data set [2] was found to be 3 mg/kg. This compound showed an IC50 in data set [3] of 1.5 ng/mL (≈ 3.71 nM).

As to `CCC(C)CCCCCCCCCCC(=O)O[C@H]1CC[C@H](NC(=O)[C@H](OC)[C@H](O)[C@@H](O)[C@H](O)/C=C/C(C)C)C(=O)N(C)C1` (some centres not stated) [BENGAMIDE O], the IC50 in [5] is greater than 50000 nM.

For `CO[C@@H]1C(=O)CC[C@]2(CO2)[C@@]1(O)[C@@]1(C)O[C@@H]1CC=C(C)C` [OVALICIN], the IC50 entry in [6] is listed as “Not Active”.

As for `CC(C)(C)OC(=O)Nc1cccnc1C(=O)Nc1nccs1`, in data set [5], the IC50 was greater than 300000 nM.

Take `C=C(C)C[C@H](OC)[C@H](O)C(=O)N[C@@H](OC)C1C[C@@H](O)C(C)(C)[C@@H](C[C@H](O)[C@@H](C)[C@@H]2Cc3c(C)c(O)cc(O)c3C(=O)O2)O1` (some centres not stated) [IRCINIASTATIN]: in [7], the IC50 came to 1 nM. Besides, in [8], the GI50 was found to be 5.2 nM. The CC50 in data set [9] was less than 2.5 nM. In addition, the values for the T/C in [10] and in data set [14] were 86% and 75%, respectively. Further, the Activity result is on record as “Toxic” in [11], 90% in data set [12], 90% in [13] and 90% in [15]. The MTD in data set [2] is 0.125 mg/kg.

For `CO[C@@H]1[C@H](OC(=O)NC(=O)CCl)CC[C@]2(CO2)[C@H]1[C@@]1(C)O[C@@H]1CC=C(C)C` [O-CHLOROACETYLCARBAMOYLFUMAGILLOL], the IC50 entry in data set [6] was “Not Active”.

On to `CO[C@@H]1[C@H](OC(=O)/C=C/C=C/C=C/C=C/C(=O)O)CC[C@]2(CO2)[C@H]1[C@@]1(C)O[C@@H]1CC=C(C)C` [FUMAGILLIN], for which the half-inhibitory concentration (IC50) was 30 nM in data set [5] and “Not Active” in data set [6].

On to `C=C1C[C@H](C)C[C@@H]2CC=C[C@@H](C/C=C\C(=O)O[C@H]([C@@H](O)/C=C/[C@@H]3CC(C)=CCO3)C[C@@H]3O[C@H]3[C@@H](O)C1)O2` [FIJIANOLIDE B], for which the half-maximal inhibitory concentration (IC50) in data set [16] was determined as 29 nM; in data set [9], 2 nM. Moreover, in [9], the CC50 came out at 7 nM. Besides, the Activity entry in data set [17] and in [20] was “Non-toxic” in each case. Besides, the T/C came to 80% in [18] and 11% in data set [19].

For the origin of these results see ChEMBL document CHEMBL1152347, “A selective account of effective paradigms and significant outcomes in the discovery of inspirational marine natural products” (J Nat Prod, 2009).
